Measurements gathered from unrelated publications.
Lines come from different studies, so protocols differ.
MMP8: Neutrophil collagenase (MMP8, Homo sapiens, UniProt P22894)
Htr1d: 5-hydroxytryptamine receptor 1D (Htr1d, Rattus norvegicus, UniProt P28565)

For `CN(C)C(=O)COC(=O)Cc1ccc(OC(=O)c2ccc(NC(=N)N)cc2)cc1`, the inhibition was 33% (MMP8; enzyme activity; inhibitor; 10 µM).
`Cn1cc(-c2cc(F)cc(N3CCn4c(cc5c4CCCC5)C3=O)c2CO)cc(Nc2ccc(N3CCN(C4COC4)CC3)cn2)c1=O` gave an inhibition of -12% (Serine/threonine-protein kinase WNK2 (WNK2, Homo sapiens, UniProt Q9Y3S1); enzyme activity; inhibitor; 0.1 µM).
The inhibition of `c1ccc(C(NCCNC(c2ccccc2)c2ccccc2)c2ccccc2)cc1` is reported as -7% (Carbonic anhydrase 2 (CA2, Homo sapiens, UniProt P00918); enzyme activity; inhibitor; 10 µM).
The inhibition of `O=C(O)Cc1ccccc1Nc1c(Cl)cccc1Cl` is reported as over 50% (Histone acetyltransferase p300 (EP300, Homo sapiens, UniProt Q09472); enzyme activity; inhibitor; mobility shift; 1.25 mM).
The inhibition of `COc1ccc(S(=O)(=O)N(CC(=O)NO)CC(C)C)cc1` is reported as 91% (MMP8; enzyme activity; inhibitor; 1 µM).
The inhibition of `CC(C)=CCCC1(C)C=Cc2c(O)c3c(c(CC=C(C)C)c2O1)OC12C(=CC4CC1C(C)(C)OC2(C/C=C(/C)C(=O)O)C4O)C3=O` (stereo not shown) is reported as 7% (N-lysine methyltransferase KMT5A (KMT5A, Homo sapiens, UniProt Q9NQR1); cell-free assay; 10 µM).
`O=C(Nc1cccnn1)N1CCN([C@@H]2CCOc3cc(C(F)(F)F)ccc32)CC1` has an inhibition of 4% (Htr1d; cell-free assay; 20 µM).
For `COc1ccc(S(=O)(=O)N2CCCCC2)cc1C`, the inhibition was under 30% (Androgen receptor (AR, Homo sapiens, UniProt P10275); ligand displacement; radioligand; 10 µM).
The inhibition of `Cc1ncc(C)n2nc(/C=C/c3nc(N4CCCC4)cc(N4CCOCC4)n3)nc12` is reported as -1% (Htr1d; ligand displacement; 10 µM).
For `C#Cc1n[nH]c2c(-c3cn(C(C)c4ccccn4)c(=O)[nH]c3=O)cc(F)cc12` (stereo not shown), the inhibition was -10.4% (Misshapen-like kinase 1 (MINK1, Homo sapiens, UniProt Q8N4C8); enzyme activity; inhibitor; 1 µM).
`NC(CO)C(=O)N/N=C/c1ccc(O)c(O)c1` (stereo not shown) gave an inhibition of 55.9% (Genome polyprotein, protease (Coxsackievirus B3, UniProt P03313); enzyme activity; inhibitor; FRET; 50 µM).
`Cn1cc(-c2cccc(N3CCc4c(sc5c4CC(C)(C)C5)C3=O)c2CO)cc(Nc2ccncn2)c1=O` gave an inhibition of 16% (G protein-coupled receptor kinase 3 (GRK3, Homo sapiens, UniProt P35626); enzyme activity; inhibitor; 1 µM).
For `CCN(CC)CCCC[C@H](NC(=O)[C@H](CC(C)C)NC(=O)[C@H](C)NC(=O)[C@H](Cc1ccccc1)NC(=O)c1ccc(C(C)(C)C)cc1)C(=O)N[C@@H](CO)C(=O)OC`, the inhibition was 33% (Cholecystokinin receptor type A (CCKAR, Homo sapiens, UniProt P32238); ligand displacement; radioligand; 10 µM).
